Laboratory results: ChEMBL document CHEMBL1130018, “Synthesis and anticonvulsant activities of 3,3-dialkyl- and 3-alkyl-3-benzyl-2-piperidinones (delta-valerolactams) and hexahydro-2H-azepin-2-ones (epsilon-caprolactams)” (J Med Chem, 1997)

Key:
[1] = Protective Index (PI) determined as the ratio of toxic dose (TD50) and effective dose (ED50 (MES)); format: ADME; conditions: mouse; read-out: PI
Outline: (§1)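 The protective index was calculated as rotorod TD50 divided by the ED50 against PTZ- or MES-induced seizures. All values come from i.p. dosing in 30% polyethylene glycol in mice, six per dose.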

[2] = Protective Index (PI) determined as the ratio of toxic dose (TD50) and effective dose (ED50 (PTZ)); format: ADME; conditions: mouse; read-out: PI; outline: as §1
[3] = Neurotoxicity was evaluated by a rotarod test; format: toxicity; conditions: mouse
Outline: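 Mice were given at least four i.p. doses of compound in 30% polyethylene glycol at 0.01 mL/g, with six per dose, then tested on the rotorod. TD50 is the dose at which 50% failed, with 95% fiducial limits. Where these could not be calculated, the highest all-nontoxic dose and the lowest all-toxic dose are given instead.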

Rattus norvegicus [4] = organism: Rattus norvegicus; assay: Antagonism of compound (600 uM) induced potentiation of 3 uM GABA-mediated chloride currents in cultured rat hippocampal neurons; format: functional
Outline: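 Cultured rat hippocampal neurons. Test compound was applied with 3 μM GABA, with and without α-isopropyl-α-methyl-γ-butyrolactone (3 mM). Peak current was normalized to the peak from 3 μM GABA alone on the same cell, where 100% means no change. Mean ± SEM over N cells; Student's t test compared compound alone with compound plus antagonist.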

[5] = molecular target: GABA-A receptor; anion channel (Rattus norvegicus) (UniProt O09028+P15431+P18506+P18508+P19969+P20236+P23574+P23576+P28471+P28473+P30191+P62813+P63079+P63138+Q91ZM7+Q9ES14); assay: Induced potentiation of 3 uM GABA-mediated chloride currents at 1 mM in the presence of 3 mM alpha-IMGBL (picrotoxin antagonist); format: functional
Outline: (§2)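 Whole-cell peak current evoked by 3 μM GABA, with test compound alone or with 3 mM α-isopropyl-α-methyl-γ-butyrolactone, in cultured rat hippocampal neurons. Each peak was normalized to the peak from 3 μM GABA alone on the same cell, with 100% meaning no change. Values are mean ± SEM over 5–14 cells. Alone vs plus antagonist was compared by Student's t test.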

Mus musculus [6] = organism: Mus musculus; assay: Anticonvulsant activity expressed as dose at which 50% of the mice were protected from tonic hindlimb seizures induced by maximal electroshock (MES); format: functional
Outline: (§3)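 Mice were given at least four doses, with six animals per dose. Compound was dissolved in 30% polyethylene glycol and injected i.p. at 0.01 mL/g body weight. Challenge was pentylenetetrazole 85 mg/kg (clonic seizures) or maximal electroshock (tonic hindlimb extension). ED50 is the dose protecting 50%, with 95% fiducial limits.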

[7] = molecular target: GABA-A receptor; anion channel; assay: Ability to displace radioligand [35S]TBPS from Gamma-aminobutyric acid A receptor binding site in rat brain membranes; format: cell membranes
Outline: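 Values are mean and range from duplicate experiments, each run in triplicate. For some lactams the values are mean ± SEM of three experiments run in triplicate. Read-out is IC50 (mM) for displacement of [35S]TBPS.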

Mus musculus [8] = assay: Anticonvulsant activity expressed as dose at which 50% of the mice were protected from clonic seizures induced by pentylenetetrazole (85 mg/Kg); format: functional; outline: as §3
Rattus norvegicus [9] = organism: Rattus norvegicus; assay: Antagonism of compound (200 uM) induced potentiation of 3 uM GABA-mediated chloride currents in cultured rat hippocampal neurons; format: functional; outline: as §2
Rattus norvegicus [10] = organism: Rattus norvegicus; assay: Antagonism of compound (300 uM) induced potentiation of 3 uM GABA-mediated chloride currents in cultured rat hippocampal neurons; format: functional; outline: as §2
Mus musculus [11] = assay: Anticonvulsant activity expressed as dose at which 50% of the mice were protected from clonic seizures induced by pentylenetetrazole (85 mg/Kg); cytotoxicity observed at 300 mg/kg; format: functional
Rattus norvegicus [12] = organism: Rattus norvegicus; assay: Antagonism of compound (1 mM) induced potentiation of 3 uM GABA-mediated chloride currents in cultured rat hippocampal neurons; format: functional; outline: as §2

Row | Structure (SMILES) | selectivity ratio [1] | selectivity ratio [2] | TD50 [3] [mg/kg] | Response (Rattus norvegicus [4]) [%] | Response [5] [%] | ED50 (Mus musculus [6]) [mg/kg] | IC50 [7] [µM] | ED50 (Mus musculus [8]) [mg/kg] | Response (Rattus norvegicus [9]) [%] | Response (Rattus norvegicus [10]) [%] | ED50 (Mus musculus [11]) [mg/kg] | Response (Rattus norvegicus [12]) [%]
1 | CCC1(CC)CCNC1=O | 1.49 | 5.65 | – | – | – | – | – | – | – | – | – | –
2 | CCC1(Cc2ccccc2)CCCCNC1=O (configuration not stated) | – | – | > 100 | 128 | 107 | > 100 | 90 | > 100 | – | – | – | –
3 | CCC1CCCNC1=O (configuration not stated) | > 0.59 | > 1.09 | > 325 | – | – | 550 | 8780 | 297 | – | – | – | –
4 | CCCC(CCC)C(=O)O [VALPROIC ACID] | – | – | – | – | – | 206 | – | – | – | – | – | –
5 | CCC1(c2ccccc2)C(=O)NC(=O)NC1=O [PHENOBARBITAL] | 5.18 | 4 | 88 | – | – | 17 | – | – | – | – | – | –
6 | CCC1(C)CCCNC1=O (configuration not stated) | 1.9 | 2.25 | 378 | – | – | 199 | 4410 | 168 | – | – | – | –
7 | CCC1(C)CC(=O)NC1=O (configuration not stated) [ETHOSUXIMIDE] | < 0.67 | 2.35 | 378 | – | – | > 562 | – | – | – | – | – | –
8 | CC1CCCNC1=O (configuration not stated) | – | – | > 600 | – | – | – | 27700 | – | – | – | – | –
9 | O=C1NCCC1Cc1ccccc1 (configuration not stated) | 3.51 | 2.03 | – | – | – | – | – | – | – | – | – | –
10 | CCC1(CC)CCCCNC1=O | 0.74 | 0.58 | 131 | – | 105 | 178 | 380 | 226 | 117 | – | – | –
11 | CCC1(Cc2ccccc2)CCCNC1=O (configuration not stated) | 1.47 | 1.69 | 103 | – | 93 | 70 | 270 | – | – | 138 | – | –
12 | O=C1CCCCCN1 [CAPROLACTAM] | < 1 | < 1 | < 300 | – | – | > 300 | 17400 | – | – | – | > 300 | –
13 | CC1(Cc2ccccc2)CCCNC1=O (configuration not stated) | 2.5 | 2.23 | 125 | – | – | 50 | 730 | – | – | – | – | –
14 | CCC1(CC)CCCNC1=O | 3.06 | 4.46 | 165 | – | 102 | 54 | 1310 | 37 | – | – | – | 142
15 | CCC1CCCCNC1=O (configuration not stated) | 0.58 | 0.69 | 145 | – | – | 249 | 3200 | 210 | – | – | – | –
16 | O=C1NCCCC1Cc1ccccc1 (configuration not stated) | 7.05 | 3.52 | 289 | – | – | 41 | 1440 | 82 | – | – | – | –
17 | O=C1CCCCN1 | – | – | > 600 | – | – | > 600 | 197000 | – | – | – | – | –
